Data as given in ChEMBL document CHEMBL1154972, “Novel pyrazolo-tetrahydropyridines as potent orexin receptor antagonists” (Bioorg Med Chem Lett, 2010).
Calls of active or inactive are those of the source. The calls are words filed in the database; no cut-off is given here.

Experiments:
[1] = molecular target: T1, Orexin/Hypocretin receptor type 1 (Homo sapiens, UniProt O43613); test: Antagonist activity at human OX1 receptor expressed in CHO cells assessed as inhibition of calcium mobilization by FLIPR assay; type: functional, cell-based
T1 sequence (O43613 whole entry): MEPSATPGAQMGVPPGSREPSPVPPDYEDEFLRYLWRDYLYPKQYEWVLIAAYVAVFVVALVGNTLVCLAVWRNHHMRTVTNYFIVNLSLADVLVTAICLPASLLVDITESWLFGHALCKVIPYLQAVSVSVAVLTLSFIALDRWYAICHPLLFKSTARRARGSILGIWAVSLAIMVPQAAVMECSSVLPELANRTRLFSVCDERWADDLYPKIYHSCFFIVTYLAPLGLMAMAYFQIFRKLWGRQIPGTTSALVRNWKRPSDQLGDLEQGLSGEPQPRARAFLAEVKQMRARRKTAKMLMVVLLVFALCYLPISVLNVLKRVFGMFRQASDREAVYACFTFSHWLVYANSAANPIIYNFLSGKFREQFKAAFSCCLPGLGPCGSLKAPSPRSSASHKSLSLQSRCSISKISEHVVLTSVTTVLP
Procedure, shortened: (§1)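 CHO cells stably bearing human OX1 or OX2 receptor, plated and loaded at 37 °C, 5% CO2 with fluo-3 AM calcium dye, then washed. Test antagonists added at varying concentrations before orexin A challenge; intracellular Ca2+ rise followed as fluorescence change on FLIPR. IC50 taken as concentration giving 50% inhibition of agonist response.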

Orexin receptor type 2 = molecular target: T2, Orexin receptor type 2 (Homo sapiens, UniProt O43614); test: Antagonist activity at human OX2 receptor expressed in CHO cells assessed as inhibition of calcium mobilization by FLIPR assay; type: functional, cell-based; procedure, shortened: as §1
T2 sequence (O43614 whole entry): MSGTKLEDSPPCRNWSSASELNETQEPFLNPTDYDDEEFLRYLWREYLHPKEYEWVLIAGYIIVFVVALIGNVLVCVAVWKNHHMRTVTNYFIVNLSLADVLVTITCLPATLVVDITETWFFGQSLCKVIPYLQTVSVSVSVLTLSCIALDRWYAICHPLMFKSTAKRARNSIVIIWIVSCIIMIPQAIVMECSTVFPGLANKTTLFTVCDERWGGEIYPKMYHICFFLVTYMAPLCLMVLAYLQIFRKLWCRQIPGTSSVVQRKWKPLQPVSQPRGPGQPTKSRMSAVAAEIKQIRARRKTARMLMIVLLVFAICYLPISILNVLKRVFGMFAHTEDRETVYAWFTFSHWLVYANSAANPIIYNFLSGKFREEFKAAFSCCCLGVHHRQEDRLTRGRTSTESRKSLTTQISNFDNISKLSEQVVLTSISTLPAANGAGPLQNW

Rattus norvegicus [2] = test: Somnolence activity in Wistar rat assessed as home cage activity in dark at 100 mg/kg, po over 12 hrs night period by radiotelemetric assay; type: functional, organism-based; parameters: dose 100 mg/kg
Procedure, shortened: (§2)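 Adult male Wistar rats carrying radiotelemetric implants; single oral dose 100 mg/kg in 100% PEG-400 given at dark (active) phase onset. EEG, EMG, home cage activity and body temperature recorded, effects integrated over following 12-h night. Crossover design, groups of 7 or 8, washout of at least 4 days; paired t-test; means ± SEM.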

Rattus norvegicus [3] = test: Somnolence activity in Wistar rat assessed as time spent in active wake at 100 mg/kg, po over 12 hrs night period by radiotelemetric assay; type: functional, organism-based; parameters: dose 100 mg/kg; procedure, shortened: as §2
Rattus norvegicus [4] = test: Somnolence activity in Wistar rat assessed as time spent in non-rapid eye movement sleep at 100 mg/kg, po over 12 hrs night period by radiotelemetric assay; type: functional, organism-based; parameters: dose 100 mg/kg; procedure, shortened: as §2
Rattus norvegicus [5] = test: Somnolence activity in Wistar rat assessed as time spent in rapid eye movement sleep at 100 mg/kg, po over 12 hrs night period by radiotelemetric assay; type: functional; procedure, shortened: as §2

IC50 [1] [nM]	IC50 (Orexin receptor type 2) [nM]	Structure (SMILES)	Activity (Rattus norvegicus [2])	Activity (Rattus norvegicus [3])	Activity (Rattus norvegicus [4])	Activity (Rattus norvegicus [5]) [%]
10000	19	CCn1nc(C)c2c1CCN([C@@H](C(=O)NC)c1ccccc1)[C@H]2COc1ccc(C)cc1				
1030	21	CCn1nc(C)c2c1CCN(C(C(=O)NC)c1ccccc1)C2CCc1ccccc1C (mixture of isomers)				
669	22	CCn1nc(C)c2c1CCN(C(C(=O)NC)c1ccccc1)C2CCc1ccccc1F (mixture of isomers)				
180	19	CCn1nc(C)c2c1CCN(C(C(=O)NC)c1ccccc1)C2CCc1cccc(C)c1 (mixture of isomers)				
161	9	CCn1nc(C)c2c1CCN([C@@H](C(=O)NC)c1ccccc1)[C@H]2CCc1ccc(C(C)C)cc1				
108	6	CCn1nc(C)c2c1CCN(C(C(=O)NC)c1ccccc1)C2CCc1ccc(C)cc1 (mixture of isomers)				
63	3	CCc1ccc(CC[C@H]2c3c(C)nn(CC)c3CCN2[C@@H](C(=O)NC)c2ccccc2)cc1				
769	25	CCn1nc(C)c2c1CCN(C(C(=O)NC)c1ccccc1)C2Cc1ccc(C(F)(F)F)cc1 (mixture of isomers)				
		CCn1nc(C)c2c1CCN([C@@H](C(=O)NC)c1ccccc1)[C@H]2CCc1ccc(C)c(C)c1	Active	Active	Active	15
128	3	CCn1nc(C)c2c1CCN([C@@H](C(=O)NC)c1ccccc1)[C@H]2CCc1ccc(C(F)(F)F)cc1				
358	7	CCn1nc(C)c2c1CCN(C(C(=O)NC)c1ccccc1)C2CCc1cccc(C(F)(F)F)c1 (mixture of isomers)				
402	10	CCn1nc(C)c2c1CCN(C(C(=O)NC)c1ccccc1)C2CCc1cccc(F)c1 (mixture of isomers)				
		CCn1nc(C)c2c1CCN([C@@H](C(=O)NC)c1ccccc1)[C@H]2CCc1cc(F)c(C(F)(F)F)c(F)c1	Active		Active	8
1920	179	CCn1nc(C)c2c1CCN([C@@H](C(=O)NC)c1ccccc1)[C@@H]2CCc1ccc(C(C)C)cc1				
993	12	CCn1nc(C)c2c1CCN(C(C(=O)NC)c1ccccc1)C2CCc1ccc(Cl)cc1 (mixture of isomers)				
10000	219	CCn1nc(C)c2c1CCN(C(C(=O)NC)c1ccccc1)C2CCc1ccc(OC)cc1 (mixture of isomers)				
1420	174	CCc1ccc(CC[C@@H]2c3c(C)nn(CC)c3CCN2[C@@H](C(=O)NC)c2ccccc2)cc1				
